Results: ChEMBL document CHEMBL1142241, “Atropisomeric 3-(beta-hydroxyethyl)-4-arylquinolin-2-ones as Maxi-K potassium channel openers” (J Med Chem, 2007)
“And” between values parts separate entries of the source, which are not always exact repeats. Identical values can stand only once.

Columns and labels:
[1] = biological target: Calcium-activated potassium channel subunit alpha-1 (Homo sapiens) (UniProt Q12791); assay: Activity at human maxi-K hSlo channel expressed in Xenopus oocytes assessed as increase in maxi k current at 10 uM relative to iberiotoxin; assay type: cell-based; conditions: Oocyte
Sequence of Calcium-activated potassium channel subunit alpha-1 (Homo sapiens) (Q12791 whole entry): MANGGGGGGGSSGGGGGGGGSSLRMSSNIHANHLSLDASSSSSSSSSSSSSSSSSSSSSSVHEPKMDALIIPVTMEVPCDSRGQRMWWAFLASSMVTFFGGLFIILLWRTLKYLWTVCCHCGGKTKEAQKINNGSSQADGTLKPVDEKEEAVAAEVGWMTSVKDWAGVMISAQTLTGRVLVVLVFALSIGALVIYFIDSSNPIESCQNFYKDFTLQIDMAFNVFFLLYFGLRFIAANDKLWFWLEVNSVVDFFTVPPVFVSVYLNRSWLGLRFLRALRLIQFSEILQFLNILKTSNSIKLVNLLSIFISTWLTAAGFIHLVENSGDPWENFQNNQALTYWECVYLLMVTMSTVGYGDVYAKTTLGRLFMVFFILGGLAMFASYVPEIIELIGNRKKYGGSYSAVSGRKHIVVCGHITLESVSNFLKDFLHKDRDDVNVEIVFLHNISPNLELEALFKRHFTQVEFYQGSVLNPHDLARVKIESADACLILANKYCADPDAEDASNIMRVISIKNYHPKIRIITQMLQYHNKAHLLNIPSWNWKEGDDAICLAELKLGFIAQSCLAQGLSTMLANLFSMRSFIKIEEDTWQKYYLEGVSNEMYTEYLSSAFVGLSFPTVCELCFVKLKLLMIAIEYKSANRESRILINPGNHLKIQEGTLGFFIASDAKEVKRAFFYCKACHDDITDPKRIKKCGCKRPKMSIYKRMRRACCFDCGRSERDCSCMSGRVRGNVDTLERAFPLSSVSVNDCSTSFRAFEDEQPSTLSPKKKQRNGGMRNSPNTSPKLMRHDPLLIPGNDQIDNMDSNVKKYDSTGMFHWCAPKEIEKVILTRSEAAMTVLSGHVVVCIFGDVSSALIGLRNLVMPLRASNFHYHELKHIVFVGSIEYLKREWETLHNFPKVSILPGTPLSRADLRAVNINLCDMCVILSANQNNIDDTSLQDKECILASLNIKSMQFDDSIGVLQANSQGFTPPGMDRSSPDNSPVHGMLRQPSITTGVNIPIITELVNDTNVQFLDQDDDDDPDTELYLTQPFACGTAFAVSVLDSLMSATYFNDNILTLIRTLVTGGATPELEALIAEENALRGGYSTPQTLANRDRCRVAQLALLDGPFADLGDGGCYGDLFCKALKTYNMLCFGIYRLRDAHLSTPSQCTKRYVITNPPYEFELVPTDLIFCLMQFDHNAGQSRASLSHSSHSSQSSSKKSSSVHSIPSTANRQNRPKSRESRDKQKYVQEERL
Summary of the method: (§1)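 Xenopus oocytes injected with 50 ng hSlo cRNA, recorded 2–5 days post-injection. Outward K+ currents evoked from a holding potential of -60 mV over -40 to +140 mV in 20 mV depolarizing steps. Compound applied for 5 min in at least 4–5 oocytes, then 100 nM iberiotoxin for 10 min. Values are % IbTX-sensitive current at peak effect, drug-free control = 100%.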

[2] = biological target: Calcium-activated potassium channel subunit alpha-1 (Homo sapiens) (UniProt Q12791); assay: Activity at human maxi-K hSlo channel expressed in Xenopus oocytes assessed as increase in maxi k current at 20 uM relative to iberiotoxin; assay type: cell-based; conditions: Oocyte; summary of the method: as §1
[3] = system: Serum; assay: Stability in human serum at 1 mM in 37 degC upto 30 hrs; assay type: ADME, cell-free; conditions: 1000 µM
Summary of the method: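 Pooled human serum prewarmed 5 min at 37 °C; test agent added from 0.1 M DMSO stock to final 1 mM in serum with 1% DMSO, held at 37 °C. Racemization followed by supercritical fluid chromatography on a chiral column over 30 h.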

[4] = biological target: Calcium-activated potassium channel subunit alpha-1 (Homo sapiens) (UniProt Q12791); assay: Activity at human maxi-K hSlo channel expressed in Xenopus oocytes assessed as increase in maxi k current at 5 uM relative to iberiotoxin; assay type: cell-based; conditions: Oocyte; summary of the method: as §1

Row | Compound | Activity [1] | Activity [2] | Stability [3] | Activity [4]
1 | O=c1[nH]c2ccc(C(F)(F)F)cc2c(-c2cc(Cl)ccc2O)c1CCO [BMS-223131] | 214% and 292% and 259% | 253% | Stable | 
2 | Cn1c(=O)c(CCO)c(-c2cc(Cl)cc(CCCO)c2O)c2cc(C(F)(F)F)ccc21 |  | 164% |  | 
3 | C=C(C)Cc1cc(Cl)cc(-c2c(CCO)c(=O)n(C)c3ccc(C(F)(F)F)cc23)c1O | 114% |  |  | 
4 | CCCc1cc(Cl)cc(-c2c(CCO)c(=O)n(C)c3ccc(C(F)(F)F)cc23)c1O | 127% |  |  | 
5 | Cn1c(=O)c(CCO)c(-c2cc(Cl)cc(CC(O)CO)c2O)c2cc(C(F)(F)F)ccc21 (stereo not given) |  | 112% |  | 
6 | CC(C)Cc1cc(Cl)cc(-c2c(CCO)c(=O)n(C)c3ccc(C(F)(F)F)cc23)c1O |  |  |  | 96.5%
7 | Cn1c(=O)c(CCO)c(-c2cc(Cl)ccc2O)c2cc(C(F)(F)F)ccc21 | 361% and 184% and 257% | 296% |  | 
